Source: PubChem BioAssay
Active and inactive are the calls of the source.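 The calls were made as follows, unless noted: active = inhibition above 20% together with a positive visual image hit; inconclusive = visual image hit but inhibition not above 20%; inactive = no visual image hit.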

Experiments:
[1] = inhibitors of TNFa-induced NFkB p65 translocation, primary screen, imaging, HUVEC, MLSMR starter and 10KST1 sets (AID 438); settings: HUVEC TNFa-induced p65 nuclear translocation; cell count: measured here: nuclei count (cytotoxicity indicator), at 2.08 µM; inhibition: at 2 µM, stronger effect = higher value, 0% TNFa-plus-vehicle, 100% no-TNFa wells;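 also: compound added about 3h40 before a 20 min TNFalpha stimulation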;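 as to inhibition: signal is the nuclear over cytoplasmic p65 intensity ratio per well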
[2] = reduction of polyQ htt aggregates in cells – imaging, exon1htt(103Q)mCFP cells, high-content imaging, primary screen (AID 483;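 active = visual image review flags a hit and inhibition of aggregation exceeds 20%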;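 also: compound exposure lasted 3 days before fixation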;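 as to nuclei count: percent of the per-plate median nuclei count of sample wells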); settings: exon1htt(103Q)mCFP cell line, aggregate imaging, at 2 µM; inhibition of aggregation: stronger effect = higher value; nuclei count: measured here: cell count, toxicity
[3] = endothelial E-selectin expression blockers – imaging, HUVEC, immunofluorescence, MLSMR starter and 10KST1 sets, primary screen (AID 487;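 active = visually confirmed hit in the image check and inhibition above 20%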;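 as to inhibition: signal is fraction of cell area covered by stained E-selectin grains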;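 as to nuclei count: 100% = median nuclei count of all wells on the same plate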); settings: HUVEC TNFalpha-induced E-selectin immunofluorescence imaging, at 2 µM; inhibition: stronger effect = higher value; nuclei count: measured here: cell number, toxicity
[4] = molecular target: Voltage-gated potassium channel subunit beta-2 (Rattus norvegicus) (UniProt P62483); assay: inhibitors of rat Kvbeta2 reductase activity – biochemical, NADPH fluorescence, primary screen (AID 622;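 active = fluorescence slope higher than the sample average by over 3 SD, cut at about -0.22 in these data, passing the limit was not always enough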;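 also: slope of raw intensity against log time taken from 70 to 1610 s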); settings: recombinant KvBeta, 4-cyanobenzaldehyde reduction, at 10 µM, stronger effect = higher value
[5] = molecular target: Voltage-gated potassium channel subunit beta-2 (Rattus norvegicus) (UniProt P62483); assay: enhancers of rat Kvbeta2 NADPH turnover – biochemical, NADPH fluorescence, primary screen (AID 623;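 active = NADPH fluorescence slope more negative than the mean of all samples by about 3 SD, 99.7% confidence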;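 also: fluorescence intensity change per second fitted from 20 to 320 s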); settings: Recombinant KvBeta, NADPH fluorescence decrease slope, 10 min; at 10 µM; stronger effect = lower value
[6] = molecular target: Muscarinic acetylcholine receptor M4 (Homo sapiens) (UniProt P08173); assay: M4-linked GIRK flux change, two-sided – cell-based, HEK293 M4/GIRK, thallium flux, BTC-AM, M4 allosteric agonist project, primary screen (AID 625;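 active = fluorescence slope after compound addition differing from the mean of all tested samples at 99.7% confidence, mostly higher but some lower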;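 also: thallium influx through GIRK channels coupled to M4 in HEK293 cells with BTC-AM dye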); settings: at 10 µM, actives lie on both sides
Procedure, shortened: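 System: HEK293 cells with M4 receptor and GIRK channels | Incubation: Cells overnight at 37 °C, BTC-AM loading 1 h, reads 2 min total | Technique: Kinetic BTC-AM fluorescence sampled at 1 Hz, 10 s pre-addition baseline | Measure: Post-addition slope, 15–24 s, of baseline-normalized fluorescence | Control set: Carbachol positive, DMSO negative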

[7] = blockers of RIG-like receptor reporter activation – cell-based, Sendai virus stimulus, luciferase, 10K MLSCN set, TLR/RLR signaling modifier project, primary screen (AID 602276;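 active = inhibition at or above 50% at 10 µM; inactive = inhibition below 50%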;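 also: firefly luciferase from ISG56 promoter only with Renilla not read in this screen; 0% = Sendai virus plus DMSO and 100% = medium plus DMSO without virus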); settings: HEK293 RL24 IRF3 luciferase reporter, at 10 µM, stronger effect = higher value
[8] = TLR3 IRF3 reporter activation blockers – cell-based, poly I:C stimulus, luciferase, 10K MLSCN set, primary screen (AID 602277;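 active = inhibition of the reporter signal at or above 50%; inactive = inhibition below 50%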); settings: HEK293-TLR3 RL24 IRF3 luciferase reporter, at 10 µM, stronger effect = higher value

Chain of Muscarinic acetylcholine receptor M4 (Homo sapiens) (P08173 whole entry, looked up): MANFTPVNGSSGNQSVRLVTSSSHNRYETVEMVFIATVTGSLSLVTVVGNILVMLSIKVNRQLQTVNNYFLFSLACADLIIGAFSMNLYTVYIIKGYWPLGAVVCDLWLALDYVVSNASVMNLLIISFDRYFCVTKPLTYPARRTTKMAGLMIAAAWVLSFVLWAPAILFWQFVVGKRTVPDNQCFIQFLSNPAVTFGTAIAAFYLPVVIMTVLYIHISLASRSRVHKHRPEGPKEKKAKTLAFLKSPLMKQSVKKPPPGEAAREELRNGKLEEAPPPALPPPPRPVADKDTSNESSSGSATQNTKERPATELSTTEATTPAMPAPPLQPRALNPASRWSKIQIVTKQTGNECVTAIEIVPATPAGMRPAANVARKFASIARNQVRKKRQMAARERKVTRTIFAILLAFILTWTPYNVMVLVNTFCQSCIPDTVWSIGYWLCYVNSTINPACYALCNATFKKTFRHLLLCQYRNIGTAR
Chain of Voltage-gated potassium channel subunit beta-2 (Rattus norvegicus) (P62483 whole entry, looked up): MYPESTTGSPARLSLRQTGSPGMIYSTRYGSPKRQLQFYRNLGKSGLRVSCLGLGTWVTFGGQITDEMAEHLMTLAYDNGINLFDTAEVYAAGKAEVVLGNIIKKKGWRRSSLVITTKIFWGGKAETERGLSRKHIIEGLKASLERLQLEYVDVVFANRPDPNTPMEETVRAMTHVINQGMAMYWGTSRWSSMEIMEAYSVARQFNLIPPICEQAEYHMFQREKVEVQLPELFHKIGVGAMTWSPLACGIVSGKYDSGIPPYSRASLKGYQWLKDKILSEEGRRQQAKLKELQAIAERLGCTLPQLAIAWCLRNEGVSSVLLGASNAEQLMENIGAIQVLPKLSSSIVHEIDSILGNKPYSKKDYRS

| SMILES | cell count [1] | inhibition [1] | inhibition of aggregation [2] | nuclei count [2] | inhibition [3] | nuclei count [3] | fluorescence slope [4] | NADPH fluorescence slope [5] | fluorescence slope [6] | inhibition [7] | inhibition [8] |
| --- | --- | --- | --- | --- | --- | --- | --- | --- | --- | --- | --- |
| CC1CCCCN1CCNC(=O)c1ccc2c(=O)n(CCc3ccccc3)c(=O)[nH]c2c1 (stereo not drawn) | 105 | 116% (active) | 12.7% (inactive) | 91.2% | -3.9% (inactive) | 119% | -0.279 (inactive) | -3.6e-05 (inactive) | 0.00585 (inactive) | 2.66% (inactive) | -7.7% (inactive) |
| O=C(Nc1ccccc1C(=O)N1CCOCC1)c1ccncc1 | 389 | 0.7% (inactive) | 5.4% (inactive) | 107% | -97.8% (inactive) | 105% | -0.579 (inactive) | -3.8e-05 (inactive) | 0.00647 (inactive) | 5.72% (inactive) | 17.1% (inactive) |
| CCCOc1ccc(/C(O)=C2/C(=O)C(=O)N(CCCOC)C2c2ccncc2)cc1 (stereo not drawn) | 593 | 5.8% (inactive) | 4% (inactive) | 97.6% | 1.9% (inactive) | 108% | -0.29 (inactive) | -6.1e-05 (inactive) | 0.00606 (inactive) | 13.1% (inactive) | 2.66% (inactive) |
| CN(Cc1cnn(C)c1)C(=O)c1cc2ccccc2oc1=O | 682 | 13% (inactive) | -9.2% (inactive) | 92.1% | 40% (inactive) | 98.2% | -0.484 (inactive) | -5.1e-05 (inactive) | 0.00454 (inactive) | 11.1% (inactive) | 14% (inactive) |
| CC(=O)Nc1ccc(OC(=O)c2cccnc2)cc1 | 367 | 0.3% (inactive) | -13.8% (inactive) | 103% | -194% (inactive) | 112% | -0.318 (inactive) | -4.9e-05 (inactive) | 0.00601 (inactive) | -10.8% (inactive) | -12.7% (inactive) |
| Cc1c(NC(=O)c2cnn3c2NC(c2ccco2)CC3C(F)(F)F)c(=O)n(-c2ccccc2)n1C (stereo not drawn) | 436 | -1% (inactive) | 2.9% (inactive) | 101% | -27.3% (inactive) | 115% | -0.557 (inactive) | -2.6e-05 (inactive) | 0.00692 (inactive) | 15.2% (inactive) | 18.8% (inactive) |
| CC(C(=O)N1CCCCC1)n1sc2ccccc2c1=O (stereo not drawn) | 355 | -10.8% (inactive) | -13.5% (inactive) | 111% | -96.4% (inactive) | 109% | -0.479 (inactive) | -0.000258 (inactive) | 0.00498 (inactive) | -14.1% (inactive) | -35.6% (inactive) |
| N#Cc1cnc2sc3ccccc3n2c1=N | 332 | -12.6% (inactive) | 5.1% (inactive) | 119% | -14.8% (inactive) | 106% | -0.554 (inactive) | 7.2e-06 (inactive) | 0.00378 (inactive) | -9.74% (inactive) | -37.6% (inactive) |
| O=C(c1cccc(Cl)c1)N1CCN(Cc2ccncc2)CC1 | 702 | 3.1% (inactive) | 1.7% (inactive) | 106% | -87.8% (inactive) | 109% | -0.537 (inactive) | 0.000145 (inactive) | 0.00543 (inactive) | 3.71% (inactive) | 7.08% (inactive) |
| COc1ccc(OC)c(Nc2cc(-c3ccccc3)nc(N)n2)c1 | 423 | 9.2% (inactive) | -34.6% (inactive) | 0.5% | -25.1% (inactive) | 115% | -0.548 (inactive) | 4.9e-06 (inactive) | 0.00508 (inactive) | 46.6% (inactive) | 86.6% (active) |
| CCC1c2ccc(C)n2CCN1C(=O)Nc1ccccc1OC (stereo not drawn) | 551 | -15.9% (inactive) | 0.1% (inactive) | 112% | -63.1% (inactive) | 116% | -0.402 (inactive) | -6.4e-05 (inactive) | 0.00541 (inactive) | 3.56% (inactive) | 3.42% (inactive) |
| C=CCn1cnc2c(NCc3ccccc3)ncnc21 | 387 | -13.3% (inactive) | 3% (inactive) | 98.8% | 20.4% (inactive) | 142% | -0.587 (inactive) | 3.1e-05 (inactive) | 0.00713 (inactive) | -54.3% (inactive) | -89% (inactive) |
| CCn1c(=O)cc(OCC(=O)Nc2cc(C)ccn2)c2ccccc21 | 300 | -0.6% (inactive) | -7.1% (inactive) | 101% | -11.5% (inactive) | 126% | -0.537 (inactive) | -5.7e-06 (inactive) | 0.00495 (inactive) | 13.4% (inactive) | 21.3% (inactive) |
| O=C(CSc1nnc(-c2ccccc2Cl)n1Cc1ccco1)Nc1ccc2c(c1)OCCO2 | 309 | 0.8% (inactive) | 3.4% (inactive) | 88.5% | -75.1% (inactive) | 107% | -0.391 (inactive) | -9.8e-05 (inactive) | 0.00631 (inactive) | 8.89% (inactive) | 18.1% (inactive) |
| COc1ccccc1Nc1nc(N)nc(CSc2nccc(C)n2)n1 | 701 | -8.6% (inactive) | -9.5% (inactive) | 99.9% | 28.3% (inactive) | 112% | -0.546 (inactive) | 4.7e-05 (inactive) | 0.00561 (inactive) | 11.6% (inactive) | 5.69% (inactive) |
| COCCNC(=O)CSc1nc(-c2ccc(OC)c(OC)c2)cc(C(F)(F)F)n1 | 430 | 3.4% (inactive) | -8.2% (inactive) | 104% | -34.3% (inactive) | 115% | -0.445 (inactive) | -0.000127 (inactive) | 0.00332 (inactive) | 17.7% (inactive) | 14.6% (inactive) |
| COc1cc(C(=O)N2CCN(C(=O)CC(C)C)CC2)cc(OC)c1OC | 550 | 3.6% (inactive) | 5% (inactive) | 105% | -73.6% (inactive) | 117% | -0.47 (inactive) | 7.6e-05 (inactive) | 0.00561 (inactive) | -10.1% (inactive) | -1.34% (inactive) |
| COC(=O)Cc1csc(N)n1 | 743 | 10% (inactive) | 15% (inactive) | 109% | -54.5% (inactive) | 122% | -0.529 (inactive) | 2.5e-05 (inactive) | 0.00536 (inactive) | 12.4% (inactive) | 22.3% (inactive) |
| CCOC(=O)NC(=O)CSc1nnc(C)s1 | 804 | 4.3% (inactive) | -0.4% (inactive) | 105% | -130% (inactive) | 135% | -0.421 (inactive) | -9.6e-06 (inactive) | 0.00543 (inactive) | 18.9% (inactive) | 17.5% (inactive) |
| c1ccc2c(c1)C(=Nn1cnnc1)c1ccccc1-2 | 606 | -3.4% (inactive) | 15.7% (inactive) | 101% | -107% (inactive) | 122% | -0.448 (inactive) | -6.8e-05 (inactive) | 0.00319 (inactive) | 10.6% (inactive) | 11% (inactive) |
| CCOC(=O)c1c(NC(=O)CSc2nc3c(c(=O)n(C)c(=O)n3C)n2C(C)C)sc(C)c1C | 547 | 1.2% (inactive) | 17.1% (inactive) | 110% | 26.4% (inactive) | 82.3% | -0.564 (inactive) | -2.9e-05 (inactive) | 0.00617 (inactive) | 18% (inactive) | 20.6% (inactive) |
| CCN1CCN(C(=O)c2cn(CCOC)c(=O)c3c2c2ccccc2n3C)CC1 | 460 | 2.7% (inactive) | 2.4% (inactive) | 108% | -40.3% (inactive) | 109% | -0.582 (inactive) | -6.9e-06 (inactive) | 0.00622 (inactive) | 6.11% (inactive) | 14.5% (inactive) |
| CC(=O)N1C(=O)N(C)C2C1N(C(C)=O)C(=O)N2C (stereo not drawn) | 395 | 5.4% (inactive) | 7.3% (inactive) | 96.4% | -4.1% (inactive) | 98.6% | -0.574 (inactive) | -5e-05 (inactive) | 0.00666 (inactive) | 11.1% (inactive) | 16.5% (inactive) |
| O=C(CSc1nc(-c2ccc(F)cc2)cs1)N1CCOCC1 | 311 | 9.3% (inactive) | 20.5% (inactive) | 95.1% | -45.8% (inactive) | 93.6% | -0.462 (inactive) | 2.4e-05 (inactive) | 0.00525 (inactive) | -23.2% (inactive) | -106% (inactive) |
| Cn1c(=O)n(C)c2cc(NC(=O)C(F)(F)F)ccc21 | 231 | -14.4% (inactive) | 34.3% (active) | 96.5% | -10.9% (inactive) | 103% | -0.449 (inactive) | -3.6e-06 (inactive) | 0.00534 (inactive) | 5.97% (inactive) | 17.7% (inactive) |
| O=C(NCCc1ccccc1)c1cc(-c2ccco2)on1 | 384 | -8.7% (inactive) | 7.8% (inactive) | 102% | -29.5% (inactive) | 96.5% | -0.473 (inactive) | -5.1e-05 (inactive) | 0.00445 (inactive) | -44.9% (inactive) | -169% (inactive) |
| CC(=O)c1cc2c(=O)c3cc(C)ccc3oc2nc1C | 410 | 5.3% (inactive) | 7.1% (inactive) | 93.5% | -96.2% (inactive) | 187% | -0.346 (inactive) | 5.2e-06 (inactive) | 0.00597 (inactive) | -28.2% (inactive) | -91.3% (inactive) |
| O=C(Nc1ccc(Cl)cc1)N1CCSCC1 | 358 | 6.3% (inactive) | -8.3% (inactive) | 104% | 37.4% (inactive) | 84.1% | -0.494 (inactive) | -3e-05 (inactive) | 0.00504 (inactive) | -2.29% (inactive) | -14.3% (inactive) |
